According to ChEMBL document CHEMBL2434958, “Identification of a novel series of orexin receptor antagonists with a distinct effect on sleep architecture for the treatment of insomnia” (J Med Chem, 2013):
Active and inactive are the calls of the source. The rule behind the calls is not given here.

Assays:
[1] = test system: Mus musculus; assay: Induction of sleep in C57BL/6 mouse assessed as increased rapid eye movement sleep proportion at 50 mg/kg, po measured during 1 hr by EEG/EMG analysis relative to vehicle-treated control; assay type: functional, organism-based; parameters: dose 50 mg/kg
Method in brief: (§1)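 Male C57Bl/6 mice with implanted cortical EEG screw electrodes and EMG, recovered 2 weeks, 12 h/12 h light/dark cycle. Crossover: vehicle (0.5% methylcellulose, 10 mL/kg po) on day 2, compound po on day 3, each given 5–15 min before lights-off. 23 h recordings; EEG filtered 0.3–30 Hz, EMG 5–30 Hz; 10 s epochs scored as wake, NREM or REM from EEG/EMG and infrared motility.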

[2] = test system: Mus musculus; assay: Induction of sleep in C57BL/6 mouse assessed as increase in non-rapid eye movement at 50 mg/kg, po measured during 4 hrs by EEG/EMG analysis relative to vehicle-treated control; assay type: functional, organism-based; parameters: dose 50 mg/kg; method in brief: as §1
[3] = test system: Mus musculus; assay: Induction of sleep in C57BL/6 mouse assessed as increase in rapid eye movement at 50 mg/kg, po measured during 4 hrs by EEG/EMG analysis relative to vehicle-treated control; assay type: functional, organism-based; parameters: dose 50 mg/kg; method in brief: as §1
[4] = test system: Mus musculus; assay: Effect on locomotion in C57BL/6 mouse assessed as reduction of motility at 50 mg/kg, po measured up to 4 hrs; assay type: functional, organism-based; parameters: dose 50 mg/kg
Method in brief: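 Mice habituated, then dosed orally immediately before lights-off (15:00, start of active phase); vehicle 0.5% methylcellulose in water. Inactivity = any minute with no infrared beam breaks. Per-animal difference between inactivity 15:00–19:00 post-dose and the same 4 h during habituation 24 h earlier. n = 6; one-way ANOVA with Dunnett's test versus vehicle.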

[5] = test system: Brain; assay: Fraction unbound in C57BL/6 mouse brain at 50 mg/kg, po after 1 hr by LC-MS/MS analysis; assay type: ADME, organism-based; parameters: dose 50 mg/kg, route oral; settings: in vivo
Method in brief: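 Unbound fraction assessed in mouse brain homogenate by a slightly adapted literature method, measured separately from the dosed animals. Free brain level obtained by multiplying fraction unbound by brain concentration from the 50 mg/kg po satellite group at 60 min. Mean ± SD, n = 3.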

[6] = Drug uptake in C57BL/6 mouse blood at 50 mg/kg after 1 hr by LC-MS/MS analysis; assay type: ADME, organism-based; parameters: dose 50 mg/kg; settings: read-out: Drug uptake
Method in brief: (§2)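 Satellite PK group: oral gavage of 50 mg/kg suspended in 0.5% w/v methylcellulose in water, 10 mL/kg. Blood and brain taken after decapitation at 15 and 60 min post-dose, n = 3 mice per time point, stored at −20 °C. Brain homogenised in 2 mM KH₂PO₄; acetonitrile quench with internal standard; LC/MS/MS against six-level calibration curve. Mean ± SD reported.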

[7] = test system: Brain; assay: Drug uptake in C57BL/6 mouse brain at 50 mg/kg after 1 hr by LC-MS/MS analysis; assay type: ADME, organism-based; parameters: dose 50 mg/kg; settings: in vivo; method in brief: as §2
[8] = target: T1, Orexin receptor type 2 (Mus musculus, UniProt P58308); assay: Antagonist activity at mouse OX2 receptor expressed in HEK cells assessed as inhibition of orexin A-induced Ca2+ accumulation after 1 hr by Fluo-4-AM staining-based FLIPR assay; assay type: functional, cell-based, HEK293
T1 sequence (P58308 whole entry): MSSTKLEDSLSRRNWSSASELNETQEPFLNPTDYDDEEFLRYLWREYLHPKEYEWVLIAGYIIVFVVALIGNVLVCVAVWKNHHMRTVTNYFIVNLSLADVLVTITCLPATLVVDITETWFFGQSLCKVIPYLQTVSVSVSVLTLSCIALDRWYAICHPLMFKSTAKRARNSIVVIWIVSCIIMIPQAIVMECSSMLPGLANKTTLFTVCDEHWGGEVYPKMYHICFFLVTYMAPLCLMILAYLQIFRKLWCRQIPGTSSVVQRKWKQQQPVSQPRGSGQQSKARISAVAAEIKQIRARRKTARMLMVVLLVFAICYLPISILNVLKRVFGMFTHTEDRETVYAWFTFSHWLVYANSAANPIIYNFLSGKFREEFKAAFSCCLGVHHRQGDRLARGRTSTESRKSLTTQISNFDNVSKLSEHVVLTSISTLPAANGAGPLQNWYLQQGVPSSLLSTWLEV

[9] = target: T2, Orexin/Hypocretin receptor type 1 (Mus musculus, UniProt P58307); assay: Antagonist activity at mouse OX1 receptor expressed in CHO cells assessed as inhibition of orexin A-induced Ca2+ accumulation after 1 hr by Fluo-4-AM staining-based FLIPR assay; assay type: functional, cell-based
T2 sequence (P58307 whole entry): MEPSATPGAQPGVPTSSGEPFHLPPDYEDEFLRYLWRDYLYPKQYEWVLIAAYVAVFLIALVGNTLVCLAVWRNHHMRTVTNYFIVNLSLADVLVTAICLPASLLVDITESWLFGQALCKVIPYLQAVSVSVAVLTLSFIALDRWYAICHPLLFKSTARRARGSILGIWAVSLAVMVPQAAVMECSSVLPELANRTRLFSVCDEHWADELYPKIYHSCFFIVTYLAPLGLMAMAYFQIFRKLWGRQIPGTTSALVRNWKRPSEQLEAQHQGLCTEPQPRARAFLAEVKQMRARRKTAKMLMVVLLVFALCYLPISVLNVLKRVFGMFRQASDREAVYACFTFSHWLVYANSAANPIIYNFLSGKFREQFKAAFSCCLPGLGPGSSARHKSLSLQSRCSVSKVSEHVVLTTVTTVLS

[10] = test system: Mus musculus; assay: Induction of sleep in C57BL/6 mouse assessed as increase in total sleep time at 50 mg/kg, po measured during first 4 hrs by EEG/EMG analysis relative to vehicle-treated control

In the case of Cc1ccc(-n2nccn2)c(C(=O)N2CCN(c3nc4cc(Cl)ccc4o3)CC[C@H]2C)c1 [SUVOREXANT], the Activity [1] is reported as “Active”, the Activity [2] is reported as “Active” and the Activity [3] is reported as “Active”. For the same compound, the Activity [4] was “Active”, the Fu [5] was 0.65% and the concentration at 1 h [6] was 10.5 µM. It also gave a Drug uptake [7] of 10329 pmol/g, a Ki [8] of 8.71 nM and a Ki [9] of 1.7 nM. For the same compound, the Activity [10] was “Active”.
